Experiment [1] has as its system TF-1. As to the kind of experiment: Cytotoxicity against human TF1 cells. Format: functional, cell-based.
Experiment [2] has as its system HeLa. In words: Cytotoxicity against human HeLa cells. It counts as functional, cell-based.
For experiment [3], the system named is Staphylococcus aureus. As to the kind of experiment: Antimicrobial activity against Staphylococcus aureus ATCC 25923 at 5 and 10 ug after 24 hrs by agar diffusion method. It counts as functional, organism-based. Summed up:
(§1)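 Paper disks (5 mm) loaded with 5 or 10 µg of compound in MeOH, set on LB agar plates seeded with the test bacterium. Incubated 24 h at 37 °C, then inhibition zone diameters recorded. Disks carrying solvent only served as controls.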

Experiment [4] has as its system Bacillus subtilis. In words: Antimicrobial activity against Bacillus subtilis 168 at 5 and 10 ug after 24 hrs by agar diffusion method. It counts as functional, organism-based. The essentials: as §1
Experiment [5] has as its system Candida albicans. In words: Antimicrobial activity against Candida albicans at 5 and 10 ug after 24 hrs by agar diffusion method. Format: functional, organism-based. The essentials:
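Disks (5 mm) carrying 5 or 10 µg of compound in MeOH were placed on YPD agar plates inoculated with C. albicans. Inhibition zones were read after 24 h at 27 °C. Solvent-only disks served as controls.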

Experiment [6] concerns Artemia salina. As to the kind of experiment: Toxicity against Artemia salina. Format: organism-based.

≈ marks a conversion by molar mass, not a printed value. Calls of active or inactive are those of the source. No cut-off for these calls is given here.

For eight compounds, Activity and IC50 results are on record in ChEMBL document CHEMBL1158886, “Melophlins C-O, thirteen novel tetramic acids from the marine sponge Melophlus sarassinorum” (J Nat Prod, 2003).

Regarding `CC(C)CCCCCCCCC/C(O)=C1\C(=O)C(C)N(C)C1=O` (configuration not stated), the result in experiment [1] and in experiment [2] was inactive.

Turning to `CC(C)CCCCCCCCCCC/C(O)=C1\C(=O)CN(C)C1=O`, the outcome in experiment [1] and in experiment [2] was inactive.

`CC(C)CCCCCCCCCCCC/C(O)=C1\C(=O)CN(C)C1=O`: the result in experiment [1] and in experiment [2] was inactive.

In the case of `CCC(C)CCCCCCCC/C(O)=C1\C(=O)C(C)N(C)C1=O` (configuration not stated), the outcome in experiment [1] and in experiment [2] was inactive.

In the case of `CCCCCCCCCCC/C(O)=C1\C(=O)C(C)N(C)C1=O` (configuration not stated), the result in experiment [1] and in experiment [2] was inactive.

As to `CCCCCCCC(C)CCC/C(O)=C1\C(=O)C(C)N(C)C1=O` (configuration not stated) [MELOPHLIN C], the result in experiment [3], in experiment [4] and in experiment [5] was Active. Also, the result in experiment [1] and in experiment [2] was inactive. This compound registered a half-inhibitory concentration (IC50) in experiment [6] of 36.6 µg/mL (≈ 113 µM).

Turning to `CCCCCCCCCCCCC/C(O)=C1\C(=O)CN(C)C1=O` [MELOPHLIN G], the outcome in experiment [1] and in experiment [2] was inactive. The same compound yielded an IC50 in experiment [6] of 48.8 µg/mL (≈ 151 µM).

Take `CCC(C)CCCCCCCCCC/C(O)=C1\C(=O)CN(C)C1=O` (configuration not stated) [MELOPHLIN I]: the result in experiment [1] and in experiment [2] was inactive. Also, in experiment [6], half-maximal inhibition (IC50) was put at 52.6 µg/mL (≈ 156 µM).
